Reference: ChEMBL document CHEMBL1121657, “Effects of 1-arylpyrroles and naphthoflavones upon cytochrome P-450 dependent monooxygenase activities” (J Med Chem, 1981)

Assays:
[1] = Compound was evaluated for inhibition constant, in liver microsomes from 3-methylcholanthrene-exposed rats; parameters: species or system Rattus norvegicus, Microsome
Rattus norvegicus [2] = organism: Rattus norvegicus; experiment: Michaelis-Menten constant for 7-ethoxycoumarin deethylation in rat liver microsomes exposed to beta-naphthoflavone at 50 uM; conditions: Microsome
Method in brief: (§1)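 Liver microsomes from young male Sprague-Dawley rats (75-125 g) given the inducer ip in corn oil at 50 mg/kg on 3 successive days, microsomes isolated on day 4. 7-Ethoxycoumarin (2.5 to 300 μM final) in 0.1 M Tris-HCl pH 7.4 with NADPH-regenerating system. Reaction started with microsomal protein (0.375-0.56 mg), run 4 min at 37 °C, stopped with TCA. 7-Hydroxycoumarin read fluorometrically at pH 10.3. Inhibitor added from methanol stock, ≥4 assays per condition. KM/Vmax obtained by the Eisenthal–Cornish-Bowden direct linear method with 95% distribution-free confidence limits.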

[3] = Compound was evaluated for inhibition constant, in liver microsomes from beta-naphthoflavone-exposed rats; parameters: species or system Rattus norvegicus, Microsome
Rattus norvegicus [4] = organism: Rattus norvegicus; experiment: Michaelis-Menten constant for 7-ethoxycoumarin deethylation in rat liver microsomes exposed to beta-naphthoflavone at 200 uM; conditions: Microsome
Method in brief: (§2)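 Liver microsomes from male Sprague-Dawley rats given 3MC or βNF ip (50 mg/kg/day, corn oil, 3 days), harvested day 4. NADPH-regenerating system in 0.1 M Tris-HCl pH 7.4. Substrate 2.5-300 μM final. Inhibitor added from methanol stock. Reaction started with 0.375-0.56 mg microsomal protein, run 4 min at 37 °C, stopped with TCA. 7-Hydroxycoumarin fluorescence read at pH 10.3. At least four assays per substrate concentration. KM and Vmax by direct linear method, with distribution-free 95% confidence limits.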

Rattus norvegicus [5] = organism: Rattus norvegicus; experiment: Michaelis-Menten constant for 7-ethoxycoumarin deethylation in rat liver microsomes exposed to beta-naphthoflavone at 100 uM; conditions: Microsome; method in brief: as §2
Rattus norvegicus [6] = organism: Rattus norvegicus; experiment: Compound was evaluated for alpha inhibition constant, in liver microsomes from beta-naphthoflavone-exposed rats; conditions: Microsome
Method in brief: (§3)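 Rats (male Sprague-Dawley, 75-125 g) dosed ip with 3MC or βNF, 50 mg/kg in corn oil, on 3 successive days; liver microsomes isolated day 4. 7-Ethoxycoumarin deethylation (2.5-300 μM substrate) measured with inhibitor present; KM and Vmax by Eisenthal–Cornish-Bowden direct linear method. Ki from x-intercept of least-squares KM/Vmax vs [I]; αKi from x-intercept of 1/Vmax vs [I].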

Rattus norvegicus [7] = organism: Rattus norvegicus; experiment: Maximum rate constant for 7-ethoxycoumarin deethylation in rat liver microsomes exposed to 3-methylcholanthrene at 5 uM; conditions: Microsome; method in brief: as §2
Rattus norvegicus [8] = organism: Rattus norvegicus; experiment: Michaelis-Menten constant for 7-ethoxycoumarin deethylation in rat liver microsomes 3-methylcholanthrene at a concentration of 5 uM; conditions: Microsome; method in brief: as §2
Rattus norvegicus [9] = organism: Rattus norvegicus; experiment: Maximum rate constant for 7-ethoxycoumarin deethylation in rat liver microsomes exposed to beta-naphthoflavone at 100 uM; conditions: Microsome; method in brief: as §2
Rattus norvegicus [10] = organism: Rattus norvegicus; experiment: Maximum rate constant for 7-ethoxycoumarin deethylation in rat liver microsomes exposed to 3-methylcholanthrene at 50 uM; conditions: Microsome; method in brief: as §2
Rattus norvegicus [11] = organism: Rattus norvegicus; experiment: Maximum rate constant for 7-ethoxycoumarin deethylation in rat liver microsomes exposed to beta-naphthoflavone at 200 uM; conditions: Microsome; method in brief: as §2
Rattus norvegicus [12] = organism: Rattus norvegicus; experiment: Michaelis-Menten constant for 7-ethoxycoumarin deethylation in rat liver microsomes exposed to 3-methylcholanthrene at a concentration of 5 uM; conditions: Microsome; method in brief: as §2
Rattus norvegicus [13] = organism: Rattus norvegicus; experiment: Michaelis-Menten constant for 7-ethoxycoumarin deethylation in rat liver microsomes exposed to 3-methylcholanthrene at concentration of 10 uM; conditions: Microsome; method in brief: as §2
Rattus norvegicus [14] = organism: Rattus norvegicus; experiment: Compound was evaluated for alpha inhibition constant, in liver microsomes from 3-methylcholanthrene-exposed rats; conditions: Microsome; method in brief: as §3
Rattus norvegicus [15] = organism: Rattus norvegicus; experiment: Vmax determined by 7-ethoxycoumarin deethylation in the presence by liver microsomes from rats exposed to 3-methylcholanthrene at concentration of 10 nM; conditions: Microsome
Rattus norvegicus [16] = organism: Rattus norvegicus; experiment: Maximum rate constant for 7-ethoxycoumarin deethylation in rat liver microsomes exposed to beta-naphthoflavone at 5 uM; conditions: Microsome; method in brief: as §2
Rattus norvegicus [17] = organism: Rattus norvegicus; experiment: Maximum rate constant for 7-ethoxycoumarin deethylation in rat liver microsomes exposed to 3-methylcholanthrene at concentration of 50 nM; conditions: Microsome
Rattus norvegicus [18] = organism: Rattus norvegicus; experiment: Michaelis-Menten constant for 7-ethoxycoumarin deethylation in rat liver microsomes exposed to 3-methylcholanthrene at a concentration of 10 nM; conditions: Microsome
Rattus norvegicus [19] = organism: Rattus norvegicus; experiment: Compound was evaluated for alpha -rate constant, in liver microsomes from 3-methylcholanthrene-exposed rats; conditions: Microsome; method in brief: as §3
Rattus norvegicus [20] = organism: Rattus norvegicus; experiment: Maximum rate constant for 7-ethoxycoumarin deethylation in rat liver microsomes exposed to beta-naphthoflavone at 50 uM; conditions: Microsome; method in brief: as §2
Rattus norvegicus [21] = organism: Rattus norvegicus; experiment: Michaelis-Menten constant for 7-ethoxycoumarin deethylation in rat liver microsomes exposed to 3-methylcholanthrene at a concentration of 25 uM; conditions: Microsome; method in brief: as §2
Rattus norvegicus [22] = organism: Rattus norvegicus; experiment: Maximum rate constant for 7-ethoxycoumarin deethylation in rat liver microsomes exposed to 3-methylcholanthrene at concentration of 25 nM; conditions: Microsome
Rattus norvegicus [23] = organism: Rattus norvegicus; experiment: Michaelis-Menten constant for 7-ethoxycoumarin deethylation in rat liver microsomes exposed to beta-naphthoflavone at 27.5 uM; conditions: Microsome; method in brief: as §2
Rattus norvegicus [24] = organism: Rattus norvegicus; experiment: Michaelis-Menten constant for 7-ethoxycoumarin deethylation in rat liver microsomes exposed to 3-methylcholanthrene at a concentration of 50 uM; conditions: Microsome; method in brief: as §2
Rattus norvegicus [25] = organism: Rattus norvegicus; experiment: Michaelis-Menten constant for 7-ethoxycoumarin deethylation in rat liver microsomes exposed to beta-naphthoflavone at 5 uM; conditions: Microsome; method in brief: as §2
Rattus norvegicus [26] = organism: Rattus norvegicus; experiment: Maximum rate constant for 7-ethoxycoumarin deethylation in rat liver microsomes exposed to beta-naphthoflavone at concentration of 27.5 uM; conditions: Microsome; method in brief: as §2
Rattus norvegicus [27] = organism: Rattus norvegicus; experiment: Compound was evaluated for alpha -rate constant, in liver microsomes from beta-naphthoflavone-exposed rats; conditions: Microsome; method in brief: as §3
Rattus norvegicus [28] = organism: Rattus norvegicus; experiment: Michaelis-Menten constant for 7-ethoxycoumarin deethylation in rat liver microsomes exposed to beta-naphthoflavone at 500 uM; conditions: Microsome; method in brief: as §1
Rattus norvegicus [29] = organism: Rattus norvegicus; experiment: Michaelis-Menten constant for 7-ethoxycoumarin deethylation in rat liver microsomes exposed to 3-methylcholanthrene at concentration of 50 nM; conditions: Microsome
Rattus norvegicus [30] = organism: Rattus norvegicus; experiment: Michaelis-Menten constant for 7-ethoxycoumarin deethylation in rat liver microsomes exposed to beta-naphthoflavone at 1500 nM; conditions: Microsome
Rattus norvegicus [31] = organism: Rattus norvegicus; experiment: Maximum rate constant for 7-ethoxycoumarin deethylation in rat liver microsomes 3-methylcholanthrene at concentration of 200 nM; conditions: Microsome
Rattus norvegicus [32] = organism: Rattus norvegicus; experiment: Maximum rate constant for 7-ethoxycoumarin deethylation in rat liver microsomes exposed to beta-naphthoflavone at concentration of 1000 uM; conditions: Microsome; method in brief: as §2
Rattus norvegicus [33] = organism: Rattus norvegicus; experiment: Maximum rate constant for 7-ethoxycoumarin deethylation in rat liver microsomes exposed to beta-naphthoflavone at 500 uM; conditions: Microsome; method in brief: as §2
Rattus norvegicus [34] = organism: Rattus norvegicus; experiment: Maximum rate constant for 7-ethoxycoumarin deethylation in rat liver microsomes 3-methylcholanthrene at concentration of 100 nM; conditions: Microsome
Rattus norvegicus [35] = organism: Rattus norvegicus; experiment: Michaelis-Menten constant for 7-ethoxycoumarin deethylation in rat liver microsomes exposed to beta-naphthoflavone at 1000 nM; conditions: Microsome
Rattus norvegicus [36] = organism: Rattus norvegicus; experiment: Maximum rate constant for 7-ethoxycoumarin deethylation in rat liver microsomes 3-methylcholanthrene at concentration of 50 nM; conditions: Microsome
Rattus norvegicus [37] = organism: Rattus norvegicus; experiment: Maximum rate constant for 7-ethoxycoumarin deethylation in rat liver microsomes exposed to beta-naphthoflavone at concentration of 1500 uM; conditions: Microsome; method in brief: as §2
Rattus norvegicus [38] = organism: Rattus norvegicus; experiment: Michaelis-Menten constant for 7-ethoxycoumarin deethylation in rat liver microsomes exposed to 3-methylcholanthrene at concentration of 100 uM; conditions: Microsome; method in brief: as §2
Rattus norvegicus [39] = organism: Rattus norvegicus; experiment: Michaelis-Menten constant for 7-ethoxycoumarin deethylation in rat liver microsomes exposed to 3-methylcholanthrene at concentration of 200 uM; conditions: Microsome; method in brief: as §2
Rattus norvegicus [40] = organism: Rattus norvegicus; experiment: Maximum rate constant for 7-ethoxycoumarin deethylation in rat liver microsomes exposed to beta-naphthoflavone at 1000 nM; conditions: Microsome
Rattus norvegicus [41] = organism: Rattus norvegicus; experiment: Michaelis-Menten constant for 7-ethoxycoumarin deethylation in rat liver microsomes exposed to 3-methylcholanthrene at concentration of 75 nM; conditions: Microsome
Rattus norvegicus [42] = organism: Rattus norvegicus; experiment: Maximum rate constant for 7-ethoxycoumarin deethylation in rat liver microsomes exposed to beta-naphthoflavone at 1500 uM; conditions: Microsome; method in brief: as §2
Rattus norvegicus [43] = organism: Rattus norvegicus; experiment: Maximum rate constant for 7-ethoxycoumarin deethylation in rat liver microsomes exposed to 3-methylcholanthrene at concentration of 75 nM; conditions: Microsome
Rattus norvegicus [44] = organism: Rattus norvegicus; experiment: Michaelis-Menten constant for 7-ethoxycoumarin deethylation in rat liver microsomes exposed to 3-methylcholanthrene at concentration of 25 nM; conditions: Microsome

CC(C)c1ccccc1-n1cccc1
Ki [1]: 11 µM
Km (Rattus norvegicus [2]): 44.1 µM
Ki [3]: 19 µM
Km (Rattus norvegicus [4]): 91.3 µM
Km (Rattus norvegicus [5]): 52.2 µM
Alpha Ki (Rattus norvegicus [6]): 270 µM
Vmax (pM min-1 mg-1) (Rattus norvegicus [7]): 141
Km (Rattus norvegicus [8]): 10.2 µM
Vmax (pM min-1 mg-1) (Rattus norvegicus [9]): 652
Vmax (pM min-1 mg-1) (Rattus norvegicus [10]): 94
Vmax (pM min-1 mg-1) (Rattus norvegicus [11]): 493
Km (Rattus norvegicus [12]): 17.9 µM
Km (Rattus norvegicus [13]): 29.7 µM
Alpha Ki (Rattus norvegicus [14]): 60 µM

O=c1cc(-c2ccccc2)oc2c1ccc1ccccc12 [ALPHA-NAPHTHOFLAVONE]
Vmax (pM min-1 mg-1) (Rattus norvegicus [15]): 137
Ki [1]: 0.017 µM
Km (Rattus norvegicus [2]): 25.7 µM
Ki [3]: 0.024 µM
Vmax (pM min-1 mg-1) (Rattus norvegicus [16]): 1220
Vmax (pM min-1 mg-1) (Rattus norvegicus [17]): 69
Km (Rattus norvegicus [18]): 19.6 µM
Alpha Ki (Rattus norvegicus [19]): 0.033 µM
Vmax (pM min-1 mg-1) (Rattus norvegicus [20]): 665
Km (Rattus norvegicus [21]): 17.3 µM
Vmax (pM min-1 mg-1) (Rattus norvegicus [22]): 108
Km (Rattus norvegicus [23]): 17 µM
Km (Rattus norvegicus [24]): 23.4 µM
Km (Rattus norvegicus [25]): 18.5 µM
Vmax (pM min-1 mg-1) (Rattus norvegicus [26]): 904
Alpha Ki (Rattus norvegicus [27]): 0.048 µM

O=c1cc(-c2ccccc2)oc2cc3ccccc3cc12
Km (Rattus norvegicus [28]): 36.9 µM
Km (Rattus norvegicus [29]): 19.2 µM
Km (Rattus norvegicus [30]): 93.1 µM
Ki [1]: 0.049 µM
Ki [3]: 0.24 µM
Vmax (pM min-1 mg-1) (Rattus norvegicus [31]): 88
Vmax (pM min-1 mg-1) (Rattus norvegicus [32]): 1240
Vmax (pM min-1 mg-1) (Rattus norvegicus [33]): 1300
Alpha Ki (Rattus norvegicus [19]): 0.21 µM
Vmax (pM min-1 mg-1) (Rattus norvegicus [34]): 114
Km (Rattus norvegicus [35]): 66.3 µM
Vmax (pM min-1 mg-1) (Rattus norvegicus [36]): 150
Alpha Ki (Rattus norvegicus [27]): 11 µM
Vmax (pM min-1 mg-1) (Rattus norvegicus [37]): 1210
Km (Rattus norvegicus [38]): 16.7 µM
Km (Rattus norvegicus [39]): 31.5 µM

O=c1cc(-c2ccccc2)oc2ccc3ccccc3c12 [BETA-NAPHTHOFLAVONE]
Km (Rattus norvegicus [28]): 33.9 µM
Vmax (pM min-1 mg-1) (Rattus norvegicus [40]): 1100
Km (Rattus norvegicus [41]): 39.7 µM
Km (Rattus norvegicus [29]): 26.6 µM
Km (Rattus norvegicus [30]): 93.2 µM
Ki [1]: 0.026 µM
Ki [3]: 0.13 µM
Vmax (pM min-1 mg-1) (Rattus norvegicus [42]): 1000
Vmax (pM min-1 mg-1) (Rattus norvegicus [43]): 134
Vmax (pM min-1 mg-1) (Rattus norvegicus [17]): 143
Km (Rattus norvegicus [44]): 19.2 µM
Vmax (pM min-1 mg-1) (Rattus norvegicus [33]): 1200
Alpha Ki (Rattus norvegicus [19]): 0.28 µM
Vmax (pM min-1 mg-1) (Rattus norvegicus [22]): 159
Km (Rattus norvegicus [35]): 60 µM
Alpha Ki (Rattus norvegicus [27]): 4 µM
